For orientation: IC50 means the concentration that inhibits the measured activity by half.

SMILES strings stand for the structures.

Experiment [1] addresses T1, P2X purinoceptor 1 (Rattus norvegicus, UniProt P47824).
T1 sequence (P47824 whole entry): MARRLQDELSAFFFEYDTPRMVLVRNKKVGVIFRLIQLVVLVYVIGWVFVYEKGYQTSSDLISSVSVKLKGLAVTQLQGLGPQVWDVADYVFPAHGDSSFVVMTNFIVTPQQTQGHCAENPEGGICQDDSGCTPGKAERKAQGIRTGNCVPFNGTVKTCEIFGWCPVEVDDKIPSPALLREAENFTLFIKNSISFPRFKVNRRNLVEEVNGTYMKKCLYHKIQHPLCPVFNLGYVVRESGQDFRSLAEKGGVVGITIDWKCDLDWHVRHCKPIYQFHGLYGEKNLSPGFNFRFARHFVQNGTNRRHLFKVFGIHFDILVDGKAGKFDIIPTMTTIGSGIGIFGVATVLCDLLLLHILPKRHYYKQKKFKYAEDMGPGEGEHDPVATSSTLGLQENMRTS
Kind of experiment: Inhibition of inward ion current elicited by ATP at P2X1 receptor expressed in Xenopus oocytes. The format is functional, cell-based, Oocyte.

The target in experiment [2] is T2, P2Y purinoceptor 1 (Meleagris gallopavo, UniProt P49652). Briefly: Inhibition of 10 nM 2-MeS-ADP-stimulated phospholipase C in turkey erythrocyte membrane. The format is functional, cell membranes. An outline of the steps: (§1)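 Turkey erythrocytes labelled 18-24 h at 37 °C with 2-[³H]myo-inositol in inositol-free DMEM, then lysed hypotonically (5 mM sodium phosphate pH 7.4, 5 mM MgCl₂, 1 mM EGTA) to make ghosts. Ghosts were incubated 5 min at 30 °C in pH 7.0 Hepes/KCl buffer with 1 µM GTPγS and 10 nM 2-MeSADP. Total [³H]inositol phosphates were measured by anion-exchange chromatography; 3-8 independent determinations.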
T2 sequence (P49652 whole entry): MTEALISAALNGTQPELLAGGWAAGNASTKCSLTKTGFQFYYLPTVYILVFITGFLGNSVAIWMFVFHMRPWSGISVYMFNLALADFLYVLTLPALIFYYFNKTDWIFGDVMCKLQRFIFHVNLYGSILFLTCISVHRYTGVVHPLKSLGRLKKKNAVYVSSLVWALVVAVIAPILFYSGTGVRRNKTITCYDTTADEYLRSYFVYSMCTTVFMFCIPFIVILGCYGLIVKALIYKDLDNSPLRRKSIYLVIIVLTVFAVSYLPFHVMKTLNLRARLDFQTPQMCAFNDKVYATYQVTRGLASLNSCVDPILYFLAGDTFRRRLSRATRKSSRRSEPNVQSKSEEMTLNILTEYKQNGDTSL

Experiment [3] deals with T3, P2X purinoceptor 3 (Rattus norvegicus, UniProt P49654).
T3 sequence (P49654 whole entry): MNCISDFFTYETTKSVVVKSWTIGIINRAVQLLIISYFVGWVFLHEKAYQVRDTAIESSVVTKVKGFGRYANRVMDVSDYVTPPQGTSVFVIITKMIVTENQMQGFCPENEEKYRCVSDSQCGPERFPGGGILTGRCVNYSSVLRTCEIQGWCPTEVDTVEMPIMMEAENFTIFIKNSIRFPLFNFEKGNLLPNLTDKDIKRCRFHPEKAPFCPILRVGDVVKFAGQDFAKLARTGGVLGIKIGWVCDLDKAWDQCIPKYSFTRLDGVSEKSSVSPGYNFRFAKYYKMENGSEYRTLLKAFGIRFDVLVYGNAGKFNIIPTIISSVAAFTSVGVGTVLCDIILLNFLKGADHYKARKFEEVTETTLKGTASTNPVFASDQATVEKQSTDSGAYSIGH
Kind of experiment: Inhibition of inward ion current elicited by ATP was determined at recombinant P2X3 receptor expressed in Xenopus oocytes. The format is functional, cell-based, Oocyte.

Experiment [4] addresses T4, P2X purinoceptor 2 (Rattus norvegicus, UniProt P49653).
T4 sequence (P49653 whole entry): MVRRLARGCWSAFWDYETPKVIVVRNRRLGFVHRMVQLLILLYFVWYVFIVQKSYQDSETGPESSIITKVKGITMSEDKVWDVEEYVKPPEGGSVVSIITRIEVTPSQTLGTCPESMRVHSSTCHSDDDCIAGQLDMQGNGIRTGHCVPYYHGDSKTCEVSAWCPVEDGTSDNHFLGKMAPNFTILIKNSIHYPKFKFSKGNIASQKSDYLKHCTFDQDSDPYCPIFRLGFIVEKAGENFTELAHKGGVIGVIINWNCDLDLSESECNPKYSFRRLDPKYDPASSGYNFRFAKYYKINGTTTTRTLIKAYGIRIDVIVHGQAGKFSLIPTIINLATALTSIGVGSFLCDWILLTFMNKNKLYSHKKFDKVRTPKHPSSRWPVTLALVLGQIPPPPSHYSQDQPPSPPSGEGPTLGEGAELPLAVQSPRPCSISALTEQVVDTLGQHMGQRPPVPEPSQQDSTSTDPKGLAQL
Briefly: Inhibition of inward ion current elicited by ATP at P2X2 receptor expressed in Xenopus oocytes. The experiment is classed as functional, cell-based, Oocyte.

In experiment [5] the target is T5, P2X purinoceptor 6 (Rattus norvegicus, UniProt P51579). Briefly: Inhibition of inward ion current elicited by ATP at rat P2X6 receptor (mutant type). The experiment is classed as functional.
Target sequence in this assay (P51579 whole entry, looked up): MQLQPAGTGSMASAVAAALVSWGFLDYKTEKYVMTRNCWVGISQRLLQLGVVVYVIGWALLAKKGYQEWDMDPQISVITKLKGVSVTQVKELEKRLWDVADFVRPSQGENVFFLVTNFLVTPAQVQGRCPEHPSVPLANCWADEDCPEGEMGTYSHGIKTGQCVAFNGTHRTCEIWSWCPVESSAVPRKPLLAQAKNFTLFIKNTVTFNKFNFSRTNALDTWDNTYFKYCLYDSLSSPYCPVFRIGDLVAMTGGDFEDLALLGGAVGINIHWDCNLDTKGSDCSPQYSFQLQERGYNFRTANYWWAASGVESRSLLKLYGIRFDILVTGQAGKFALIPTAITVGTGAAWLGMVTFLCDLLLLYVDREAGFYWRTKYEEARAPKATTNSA
In experiment [6] the target is T2, P2Y purinoceptor 1. Kind of experiment: Inhibition of 10 nM 2-MeS-ADP-stimulated phospholipase C in turkey erythrocyte membranes using [3H]inositol. The experiment is classed as functional, cell membranes. A digest of the protocol: as §1
The target in experiment [7] is T5, P2X purinoceptor 6. Kind of experiment: Inhibition of inward ion current elicited by ATP at rat P2X6 receptor (wild type). The format is functional.
Target sequence in this assay (P51579 whole entry): as the sequence (P51579 whole entry, looked up) above
For experiment [8], the target named is P2X purinoceptor 4 (Rattus norvegicus, UniProt P51577). Kind of experiment: Inhibition of inward ion current elicited by ATP at rat P2X4 receptor (mutant type). The format is functional.
Experiment [9] addresses T6, P2X purinoceptor 4 (Rattus norvegicus, UniProt P51577).
T6 sequence (P51577 whole entry): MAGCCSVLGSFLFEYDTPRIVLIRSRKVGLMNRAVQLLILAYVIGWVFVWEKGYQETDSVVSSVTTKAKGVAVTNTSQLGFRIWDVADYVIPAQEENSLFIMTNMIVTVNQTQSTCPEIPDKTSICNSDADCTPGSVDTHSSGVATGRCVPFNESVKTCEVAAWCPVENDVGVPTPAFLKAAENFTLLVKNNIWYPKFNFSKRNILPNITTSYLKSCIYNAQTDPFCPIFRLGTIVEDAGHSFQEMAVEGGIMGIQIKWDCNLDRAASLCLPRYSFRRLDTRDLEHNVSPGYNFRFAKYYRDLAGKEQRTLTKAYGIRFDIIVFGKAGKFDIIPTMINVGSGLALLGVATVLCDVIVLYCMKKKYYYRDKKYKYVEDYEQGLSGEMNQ
Briefly: Inhibition of inward ion current elicited by ATP at rat P2X4 receptor (wild type). The experiment is classed as functional.

As for `Cc1nc(/N=N/c2ccccc2)c(COP(=O)(O)O)c(C=O)c1O`, the IC50 came to 42 nM in [1], 54000 nM in experiment [2], 480 nM in [3] and 1200 nM in experiment [4].
With `Cc1nc(/N=N/c2ccc(S(=O)(=O)O)cc2S(=O)(=O)O)c(COP(=O)(O)O)c(C=O)c1O`, the IC50 in [5] is 2000 nM; in experiment [6], 16600 nM; in experiment [1], 99 nM; in experiment [3], 240 nM; in [4] it was 1600 nM; in experiment [7], over 500000 nM. The IC50 in experiment [8] was 2600 nM; in [9] it was over 500000 nM.

The record behind these values is ChEMBL document CHEMBL1134335, “Structure-activity relationships of pyridoxal phosphate derivatives as potent and selective antagonists of P2X1 receptors” (J Med Chem, 2001).
